Data published in ChEMBL document CHEMBL1909609, “Synthesis of purine modified 2'-C-methyl nucleosides as potential anti-HCV agents” (Bioorg Med Chem Lett, 2011).
Activity calls are given as the source filed them. No cut-off for these calls is given here.

Experiments:
[1] = Cytotoxicity against african green monkey Vero after 5 days; format: cell-based; conditions: chlorocebus sabaeus, Vero cells
[2] = test system: Huh-7; experiment: Cytotoxicity against human HuH7 cells assessed as rRNA level at 10 uM; format: cell-based; conditions: huh-7, 10 µM
Summary of the method: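 Huh7 cells carrying a subgenomic HCV replicon were given compound at 10 μM. Cytotoxicity was measured alongside anti-HCV activity by extracting and amplifying ribosomal RNA together with HCV RNA.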

[3] = Cytotoxicity against human PBMC after 5 days; format: cell-based
[4] = target: T1, Adenosine deaminase (Homo sapiens) (UniProt P00813); experiment: Activity at adenosine deaminase assessed as nitrogen to oxygen transformation
T1 sequence (whole entry): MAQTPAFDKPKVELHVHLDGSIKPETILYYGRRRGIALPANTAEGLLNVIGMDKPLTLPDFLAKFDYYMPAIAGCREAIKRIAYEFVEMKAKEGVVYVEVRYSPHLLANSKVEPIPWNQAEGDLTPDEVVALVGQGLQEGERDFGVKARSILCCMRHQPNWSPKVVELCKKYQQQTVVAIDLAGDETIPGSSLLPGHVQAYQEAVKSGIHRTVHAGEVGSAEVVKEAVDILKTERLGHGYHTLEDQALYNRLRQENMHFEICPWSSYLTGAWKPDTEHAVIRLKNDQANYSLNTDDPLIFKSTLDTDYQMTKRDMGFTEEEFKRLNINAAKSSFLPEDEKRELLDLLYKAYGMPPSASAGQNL

[5] = test system: Human immunodeficiency virus 1; experiment: Antiviral activity against HIV1 LAI infected in human peripheral blood mononuclear cells assessed as inhibition of viral replication after 5 days by quantitative RT-PCR analysis; format: functional, organism-based; conditions: Human immunodeficiency virus 1, LAI, 120 h
Summary of the method: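 Primary human PBM cells were infected with HIV-1 LAI, and AZT was run as the positive standard.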

[6] = (§1) Cytotoxicity against human CEM after 5 days; format: cell-based, CCRF-CEM; conditions: CEM cells (CCRF-CEM)
[7] = test system: Hepatitis C virus; experiment: Antiviral activity against HCV infected in human HuH7 cells assessed as inhibition of viral replication at 10 uM by RT-PCR analysis; format: functional, Hepacivirus hominis; conditions: Huh-7
Summary of the method: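 Huh7 cells carrying a subgenomic HCV replicon, with compounds tested at 10 μM. HCV RNA and ribosomal RNA were extracted and amplified together, so cytotoxicity was read at the same time as replicon inhibition.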

[8] = target: T1, Adenosine deaminase (Homo sapiens); experiment: Activity at adenosine deaminase
Summary of the method: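 ADA inhibition assay: 140 μM adenosine (final) with 0.01 units adenosine deaminase in 50 mM potassium phosphate, pH 7.4; compounds at 10 μM. Absorbance at 265 nm followed over four minutes. Inhibition judged from the change in slope relative to no-compound control, with a slope nearing zero indicating inhibition.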

[9] = test system: Hepatitis C virus; experiment: Antiviral activity against HCV infected in human HuH7 cells assessed as inhibition of viral replication by RT-PCR analysis; format: functional, organism-based, Hepacivirus hominis; conditions: Huh-7
Summary of the method: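 Subgenomic HCV replicon system in Huh7 cells. HCV RNA and ribosomal RNA were both extracted and amplified, with the rRNA signal giving cytotoxicity at the same time as antiviral activity.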

[10] = Chemical stability of the compound in phosphate buffer at pH 7.4 assessed as formation of complex mixture product after 3 days; format: physicochemical; conditions: pH 7.4, 72 h
[11] = test system: CCRF-CEM; experiment: as §1; format: cell-based; conditions: ccrf-cem, 120 h

CCOP(=O)(OCC)c1nc(N)nc2c1ncn2[C@@H]1O[C@H](CO)[C@@H](O)[C@@]1(C)O
CC50 at 120 h [1]: > 100 µM
Activity [2]: 15%
CC50 at 120 h [3]: > 100 µM
Activity [4]: inactive
EC50 [5]: > 100 µM
EC90 [5]: > 100 µM
CC50 at 120 h [6]: > 100 µM
inhibition at 10 µM [7]: 19%

C[C@@]1(O)[C@H](O)[C@@H](CO)O[C@H]1n1cnc2c(N)nc(-n3cc([Si](C)(C)C)nn3)nc21
CC50 at 120 h [1]: > 100 µM
Activity [2]: 0%
CC50 at 120 h [3]: > 100 µM
EC50 [5]: > 100 µM
EC90 [5]: > 100 µM
CC50 at 120 h [6]: > 100 µM
inhibition at 10 µM [7]: 0%

C[C@@]1(O)[C@H](O)[C@@H](CO)O[C@H]1n1cnc2c(N)nc(Cl)nc21
CC50 at 120 h [1]: > 100 µM
Activity [2]: 5.8%
CC50 at 120 h [3]: > 100 µM
EC50 [5]: > 100 µM
EC90 [5]: > 100 µM
CC50 at 120 h [6]: > 100 µM
inhibition at 10 µM [7]: 0%

Cc1nc(N)nc2c1ncn2[C@@H]1O[C@H](CO)[C@@H](O)[C@@]1(C)O
CC50 at 120 h [1]: > 100 µM
Activity [2]: 0%
CC50 at 120 h [3]: > 100 µM
EC50 [5]: 70 µM
EC90 [5]: > 100 µM
CC50 at 120 h [6]: 13 µM
inhibition at 10 µM [7]: 0%

C[C@@]1(O)[C@H](O)[C@@H](CO)O[C@H]1n1cnc(C(=O)NN)c1/C(N)=N/N
CC50 at 120 h [1]: > 100 µM
Activity [2]: 9%
CC50 at 120 h [3]: > 100 µM
EC50 [5]: > 100 µM
EC90 [5]: > 100 µM
CC50 at 120 h [6]: > 100 µM
inhibition at 10 µM [7]: 0%

C[C@@]1(O)[C@H](O)[C@@H](CO)O[C@H]1n1cnc2c(N)nc(-n3ccnn3)nc21
CC50 at 120 h [1]: > 100 µM
Activity [2]: 0%
CC50 at 120 h [3]: > 100 µM
Activity [4]: inactive
EC50 [5]: > 100 µM
EC90 [5]: > 100 µM
Activity [8]: Active
CC50 at 120 h [6]: > 100 µM
inhibition at 10 µM [7]: 0%

C[C@@]1(O)[C@H](O)[C@@H](CO)O[C@H]1n1cnc2c(=N)n(N)[nH]c(=O)c21
CC50 at 120 h [1]: > 100 µM
Activity [2]: 0%
CC50 at 120 h [3]: > 100 µM
EC50 [5]: > 100 µM
EC90 [5]: > 100 µM
CC50 at 120 h [6]: > 100 µM
inhibition at 10 µM [7]: 0%

CCOC(=O)[C@H](C)NP(=O)(OC[C@H]1O[C@@H](n2cnc3c(N)nc(NN)nc32)[C@](C)(O)[C@@H]1O)Oc1ccccc1 (some centres undefined)
EC50 [9]: 0.9 µM

COc1nc(Cl)nc2c1ncn2[C@@H]1O[C@H](CO)[C@@H](O)[C@@]1(C)O
CC50 at 120 h [1]: > 100 µM
Activity [2]: 9.8%
CC50 at 120 h [3]: > 100 µM
EC50 [5]: > 100 µM
EC90 [5]: > 100 µM
CC50 at 120 h [6]: > 100 µM
inhibition at 10 µM [7]: 14%

C[C@@]1(OC(=O)c2ccccc2)[C@H](OC(=O)c2ccccc2)[C@@H](COC(=O)c2ccccc2)O[C@H]1n1cnc2c(N)nc(NO)nc21
CC50 at 120 h [1]: 42 µM
Activity [2]: 76%
CC50 at 120 h [3]: > 100 µM
EC50 [5]: 8.7 µM
EC90 [5]: 42 µM
CC50 at 120 h [6]: 27 µM
inhibition at 10 µM [7]: 66%

CCOP(=O)(O)c1nc(N)nc2c1ncn2[C@@H]1O[C@H](CO)[C@@H](O)[C@@]1(C)O
CC50 at 120 h [1]: > 100 µM
Activity [2]: 15%
CC50 at 120 h [3]: > 100 µM
Activity [4]: inactive
EC50 [5]: > 100 µM
EC90 [5]: > 100 µM
CC50 at 120 h [6]: > 100 µM
inhibition at 10 µM [7]: 19%

C[C@@]1(O)[C@H](O)[C@@H](CO)O[C@H]1n1cnc2c(N)nc(NN)nc21
CC50 at 120 h [1]: > 100 µM
Activity [2]: 7%
CC50 at 120 h [3]: > 100 µM
EC50 [5]: > 100 µM
EC90 [5]: > 100 µM
CC50 at 120 h [6]: > 100 µM
Stability [10]: Unstable
EC50 [9]: 6 µM
inhibition at 10 µM [7]: 85%

C[C@@]1(O)[C@H](O)[C@@H](CO)O[C@H]1n1cnc2c(=O)[nH]nc(N)c21
CC50 at 120 h [1]: > 100 µM
Activity [2]: 0%
CC50 at 120 h [3]: > 100 µM
EC50 [5]: > 100 µM
EC90 [5]: > 100 µM
CC50 at 120 h [6]: > 100 µM
inhibition at 10 µM [7]: 0%

Cc1nc2c3ncn([C@@H]4O[C@H](CO)[C@@H](O)[C@@]4(C)O)c3nc(N)n2n1
CC50 at 120 h [1]: > 100 µM
Activity [2]: 0%
CC50 at 120 h [3]: > 100 µM
EC50 [5]: > 100 µM
EC90 [5]: > 100 µM
CC50 at 120 h [6]: > 100 µM
inhibition at 10 µM [7]: 0%

C[C@@]1(O)[C@H](O)[C@@H](CO)O[C@H]1n1cnc2c(N)nc(N=[N+]=[N-])nc21
CC50 at 120 h [1]: > 100 µM
Activity [2]: 0%
CC50 at 120 h [3]: > 100 µM
EC50 [5]: > 100 µM
EC90 [5]: > 100 µM
CC50 at 120 h [6]: > 100 µM
inhibition at 10 µM [7]: 5.2%

C[C@@]1(O)[C@H](O)[C@@H](CO)O[C@H]1n1cnc2c1nc(N)n1nc(-c3ccco3)nc21
CC50 at 120 h [1]: > 100 µM
Activity [2]: 0%
CC50 at 120 h [3]: > 100 µM
EC50 [5]: > 100 µM
EC90 [5]: > 100 µM
CC50 at 120 h [6]: > 100 µM
inhibition at 10 µM [7]: 0%

C[C@@]1(O)[C@H](O)[C@@H](CO)O[C@H]1n1cnc2c(N)n[nH]c(=O)c21
CC50 at 120 h [1]: > 100 µM
Activity [2]: 0%
CC50 at 120 h [3]: > 100 µM
Activity [4]: inactive
EC50 [5]: > 100 µM
EC90 [5]: > 100 µM
CC50 at 120 h [6]: > 100 µM
inhibition at 10 µM [7]: 0%

C[C@@]1(OC(=O)c2ccccc2)[C@H](OC(=O)c2ccccc2)[C@@H](COC(=O)c2ccccc2)O[C@H]1n1cnc2c(Cl)nc(NO)nc21
CC50 at 120 h [1]: > 100 µM
Activity [2]: 100%
CC50 at 120 h [3]: 43 µM
EC50 [5]: 17 µM
EC90 [5]: 65 µM
CC50 [11]: 7.3 µM
inhibition at 10 µM [7]: 100%

CCOC(=O)[C@H](C)NP(=O)(OC[C@H]1O[C@@H](n2cnc3c(C)nc(N)nc32)[C@](C)(O)[C@@H]1O)Oc1ccccc1 (some centres undefined)
CC50 at 120 h [1]: > 100 µM
Activity [2]: 0%
CC50 at 120 h [3]: > 100 µM
EC50 [5]: 68 µM
EC90 [5]: > 100 µM
CC50 at 120 h [6]: > 100 µM
inhibition at 10 µM [7]: 0%
